Series [1] is filed under the species Rattus norvegicus. As to the kind of experiment: CNS activity in rat assessed as gross behaviour. The settings on record: in vivo. The series is classed as ADME, organism-based.
Series [2] deals with Rattus norvegicus. As to the kind of experiment: Antifertility activity in rat at 5 mg/day administered for 7 days. The series is classed as functional, organism-based. The method, boiled down:
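Rat antifertility test: 5 mg/rat/day given for 7 days to two female rats.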

Molecules are shown by their SMILES. Active and inactive are the calls of the source. The rule behind the calls is not given here.

For the compound `O=C1CCN(c2cccc(Cl)c2)N1`, the Activity result in series [1] is “Non-toxic”. Besides, the outcome in series [2] was inactive.

Regarding `COc1cccc(N2CCC(=O)N2)c1`, the Activity result in series [1] is “Non-toxic”. The outcome in series [2] was inactive.

In the case of `COc1cccc(N2CCC(=O)N2CCCC(O)c2ccc(F)cc2)c1` (stereo not drawn), in series [1], the Activity entry was “Non-toxic”. Also, in series [2], the result was inactive.

Consider `CCCCOc1cccc(N2CCC(=O)N2)c1`, for which the Activity entry in series [1] is listed as “Non-toxic”. Further, the result in series [2] was inactive.

With `COc1cccc(N2CCC(=O)N2CCCC(=O)c2ccc(F)cc2)c1`, the Activity entry in series [1] was “Non-toxic”. Also, the result in series [2] was inactive.

As for `CCOC(=O)CCCCCOC1=NN(c2cccc(OC)c2)CC1`, in series [1], the Activity result is recorded as “Non-toxic”. In addition, the result in series [2] was inactive.

For the compound `O=C1CCN(c2cccc(C(F)(F)F)c2)N1`, the Activity result in series [1] is reported as “Non-toxic”. In addition, the outcome in series [2] was inactive.

With `CCOC(=O)COC1=NN(c2cccc(C(F)(F)F)c2)CC1`, the Activity result in series [1] was “Non-toxic”. In addition, in series [2], the result was inactive.

Regarding `CCOC(=O)COC1=NN(c2cccc(Cl)c2)CC1`, the Activity result in series [1] was “Non-toxic”. For the same compound, the outcome in series [2] was inactive.
